Results gathered from unrelated publications.
Each line is one published result; the experiments were not run side by side.
Target: Ephrin type-A receptor 7 (EPHA7, Homo sapiens, UniProt Q15375)

SMILES | observed | technique | tested at | remaining binding [%]
O=C(NCC1CCOCC1)c1n[nH]cc1NC(=O)c1c(F)cccc1F | binding | competition with immobilised ligand | 1 µM | 97
COc1cnc(Nc2cccc(S(N)(=O)=O)c2)nc1N1CCN(c2ccccc2)C(=O)C1 | binding | competition with immobilised ligand | 1 µM | 100
CN(C)c1nccc(-c2cnc3ncccn23)n1 | binding | – | 1 µM | 68
Cc1cnc(Nc2ccc(C(=O)N3CCC(N4CCCC4)CC3)cc2)nc1-c1cc2ccccc2s1 | binding | competition with immobilised ligand | 1 µM | 67
Cc1cnn2ncc(-c3ccnc(N(C)C)n3)c2c1 | binding | – | 1 µM | 100
COc1cnc(Nc2cccc(S(N)(=O)=O)c2)nc1N1CCN(c2ccccc2)CC1 | binding | competition with immobilised ligand | 1 µM | 86
O=C(NCCCN1CCOCC1)c1ccc(Nc2nccc(-c3cc4ccccc4s3)n2)cc1 | binding | competition with immobilised ligand | 1 µM | 100
CN(CCCC(F)(F)F)c1nccc(-c2cnn3ncccc23)n1 | binding | – | 1 µM | 96
N#CC1(c2ccccn2)CCN(Cc2cc(C(=O)N3CCCC3)c(=O)n3ccccc23)CC1 | cell-free assay | competition with immobilised ligand | 1 µM | 100
Nc1ncc2c(n1)-c1c([nH]c3ccc(C#CC4CC4)cc13)CCCC2 | binding | competition with immobilised ligand | 1 µM | 100
CNC(=O)Nc1ccc2c(c1)[C@@]1(CC2)OC(=O)N(CC(=O)N(Cc2ccc(F)cc2)[C@@H](C)C(F)(F)F)C1=O | cell-free assay | competition with immobilised ligand | 1 µM | 100
O=C(c1ccc(Nc2ncc(Cl)c(-c3ccc(Cl)s3)n2)cc1)N1CCC(N2CCCC2)CC1 | binding | competition with immobilised ligand | 1 µM | 56
O=C(Nc1cnc(Oc2ccc(F)cc2)nc1)N1CCc2ncccc2[C@@H]1c1ccc(F)cc1 | cell-free assay | competition with immobilised ligand | 1 µM | 88
N[C@@H]1CCN(c2nccc(-c3cnn4ncccc34)n2)C1 | binding | – | 1 µM | 91
Cn1cc(Cl)c2c(Oc3c(F)cc(Nc4cc(Cl)nc(N)n4)cc3F)ccnc21 | cell-free assay | competition with immobilised ligand | 0.1 µM | 96
CCN1CCN(Cc2ccc(C(=O)Nc3ccc(C)c(Oc4ccc5c(c4)CC(=O)N5)c3)cc2C(F)(F)F)CC1 | binding | competition with immobilised ligand | 1 µM | 89
CCOC(=O)c1cc2cc(-c3cc(C(=O)NCc4ccc(C(=O)O)cc4)nn3C)ccc2[nH]1 | cell-free assay | competition with immobilised ligand | 0.1 µM | 97
F[C@@H]1CCN(c2nccc(-c3cnn4ncccc34)n2)C1 | binding | – | 1 µM | 100
O=C1NC(c2ccccn2)Sc2ccccc21 (centres unmarked) | cell-free assay | competition with immobilised ligand | 1 µM | 72
C[C@@H]1CCN(c2nccc(-c3cnn4ncccc34)n2)C1 | binding | – | 1 µM | 84
